Test [1] has as its target T1, Vesicular acetylcholine transporter (Torpedo californica, UniProt P81721).
T1 sequence (P81721 whole entry): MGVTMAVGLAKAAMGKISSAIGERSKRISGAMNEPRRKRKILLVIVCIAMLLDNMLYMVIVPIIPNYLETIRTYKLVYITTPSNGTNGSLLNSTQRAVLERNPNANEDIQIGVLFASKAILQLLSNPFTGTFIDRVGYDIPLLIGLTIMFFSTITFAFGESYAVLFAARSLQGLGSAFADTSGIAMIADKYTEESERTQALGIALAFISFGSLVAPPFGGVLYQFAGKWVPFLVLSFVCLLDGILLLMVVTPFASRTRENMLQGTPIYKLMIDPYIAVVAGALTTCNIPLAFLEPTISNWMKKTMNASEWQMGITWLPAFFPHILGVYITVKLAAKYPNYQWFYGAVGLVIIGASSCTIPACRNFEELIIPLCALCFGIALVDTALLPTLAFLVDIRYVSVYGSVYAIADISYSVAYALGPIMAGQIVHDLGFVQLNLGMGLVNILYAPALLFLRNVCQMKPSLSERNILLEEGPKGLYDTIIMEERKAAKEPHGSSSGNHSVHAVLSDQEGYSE
Kind of test: Displacement of [3H]vesamicol from VAChT in Torpedo californica cholinergic synaptic vesicles. Also noted: species or system Tetronarce californica. An outline of the steps: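 Compounds tested as hydrochlorides. Averaged data fit by regression to a rectangular hyperbola to give Ki. Each compound assayed independently at least two times; Ki reported as mean ± SEM from at least three experiments.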
For orientation: In a radioligand displacement assay an active substance lowers the binding of a labelled ligand.

The nature of test [2]: Displacement of [3H]DTG from sigma 2 receptor in rat liver membrane homogenates after 2 hrs by liquid scintillation counting. Format: cell membranes. An outline of the steps: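 Rat liver membranes (~300 μg protein) with ~5 nM [3H]DTG plus 1 μM (+)-pentazocine to mask σ1 sites, 2 h at room temperature. Compounds were diluted in pH 7.4 Tris-HCl/NaCl/EDTA buffer. Nonspecific binding taken with 10 μM haloperidol, then filtration and scintillation counting. IC50 from one-site regression. Ki by Cheng-Prusoff (Kd 30.73 nM), mean ± SEM.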

Test [3] addresses Sigma non-opioid intracellular receptor 1 (Cavia porcellus, UniProt Q60492). Kind of test: Displacement of [3H](+)-pentazocine from sigma 1 receptor in guinea pig brain membrane homogenates after 90 mins by liquid scintillation counting. Format: cell membranes. Put shortly: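 Compounds dissolved in DMF, DMSO or ethanol, then diluted in 50 mM Tris-HCl, 150 mM NaCl, 100 mM EDTA, pH 7.4. Guinea pig brain membranes (~300 μg protein) with ~5 nM [3H](+)-pentazocine, 90 min at room temperature. Nonspecific binding taken with 10 μM haloperidol. Filtered and counted. IC50 from one-site nonlinear fit. Ki by Cheng-Prusoff (Kd 7.89 nM), mean ± SEM.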

The nature of test [4]: Selectivity ratio of for sigma 2 receptor in rat liver membrane homogenates to Ki for VAChT in Torpedo californica cholinergic synaptic vesicles. The class given is cell membranes. An outline of the steps:
(§1)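 Index calculated as Ki(σ1 or σ2)/Ki(VAChT). […] Averaged data were fit to a rectangular hyperbola, and each compound was assayed independently at least twice. σ Ki values come from the radioligand binding assays in guinea pig brain (σ1) and rat liver (σ2) membranes.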

A short description of test [5]: Selectivity ratio of Ki for sigma 1 receptor in guinea pig brain membrane homogenates to Ki for VAChT in Torpedo californica cholinergic synaptic vesicles. Format: cell membranes. An outline of the steps: as §1

pKi: −log10 of the molar value.

Sequence of Sigma non-opioid intracellular receptor 1 (Q60492 whole entry): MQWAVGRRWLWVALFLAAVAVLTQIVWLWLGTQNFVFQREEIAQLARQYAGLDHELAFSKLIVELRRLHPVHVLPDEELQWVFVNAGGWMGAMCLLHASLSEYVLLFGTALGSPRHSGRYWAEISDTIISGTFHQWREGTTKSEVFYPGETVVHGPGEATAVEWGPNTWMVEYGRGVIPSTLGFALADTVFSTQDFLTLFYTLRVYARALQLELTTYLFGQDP

One may read the pKi as −log10 of the Ki, conventionally taken in molar units. `O=C(Cc1ccccc1)C1(c2ccccc2)CCN([C@@H]2Cc3ccccc3C[C@H]2O)CC1` (relative stereo): the pKi in test [1] was 8.86.
Turning to `Nc1cccc2c1C[C@@H](N1CCC(C(=O)c3cccs3)CC1)[C@H](O)C2`, the pKi is < 6.00 in test [2], < 6.00 in test [3] and 8.31 in test [1].
Consider `Nc1cccc2c1C[C@@H](N1CCC(C(=O)N3CCCCC3)CC1)[C@H](O)C2`, for which, in test [1], the pKi is 7.05.
For the molecule `Nc1cccc2c1C[C@@H](O)[C@H](N1CCC(C(=O)c3ccc(Br)s3)CC1)C2`, the Ratio Ki in test [4] is 4.1; in test [5], 16.4. Further, the values for the pKi in test [2], in test [3] and in test [1] were 6.92, 6.32 and 7.53, respectively.
As for `O=C(C1CCN([C@@H]2Cc3ccccc3C[C@H]2O)CC1)N1CCC(Cc2ccccc2)CC1` (relative stereo), in test [5], the Ratio Ki turned out to be 8.3. Besides, the pKi is < 6.00 in test [2], 7.70 in test [3] and 8.62 in test [1].
Take `O=C(c1ccc(F)cc1)C1(c2ccccc2)CCN([C@@H]2Cc3ccccc3C[C@H]2O)CC1`: in test [1], the pKi was 8.74.
On to `O[C@@H]1CCCC[C@H]1N1CCC(c2ccccc2)CC1` [VESAMICOL], for which the pKi in test [2] is 7.46.
As for `O=C(c1ccc(Br)s1)C1CCN([C@@H]2CCCC[C@H]2O)CC1`, the Ratio Ki was 0.8 in test [4] and 0.6 in test [5]. Besides, the pKi was 7.45 in test [2], 7.53 in test [3] and 7.33 in test [1].
On to `O=C(C1CCN([C@@H]2Cc3ccccc3C[C@H]2O)CC1)N1CCCCC1` (relative stereo), for which the pKi was < 6.00 in test [2], < 6.00 in test [3] and 7.51 in test [1].
`O=C(c1ccc(Br)cc1)C1CCN([C@@H]2CCCC[C@H]2O)CC1`: the figures for the Ratio Ki in test [4] and in test [5] were 0.6 and 0.3, respectively. Further, the pKi was 7.52 in test [2], 7.80 in test [3] and 7.29 in test [1].
The matching figures for `O=C(c1ccc(I)s1)C1CCN([C@@H]2Cc3ccccc3C[C@H]2O)CC1` (relative stereo): 522, 294, 6.46, 6.71 and 9.18.
Turning to `Nc1cccc2c1C[C@@H](N1CCC(C(=O)c3ccc(Br)s3)CC1)[C@H](O)C2`, the pKi in test [2] was < 6.00; in test [3], < 6.00; in test [1], 9.39.
`Nc1cccc2c1C[C@@H](O)[C@H](N1CCC(C(=O)N3CCCCC3)CC1)C2` showed a negative-log Ki (pKi) in test [1] of 6.35.
Take `O=C(c1ccc(I)s1)C1CCN([C@@H]2CCCC[C@H]2O)CC1`: the Ratio Ki was found to be 0.1 in test [4] and 0.02 in test [5]. The results for the pKi in test [2], in test [3] and in test [1] were 7.31, 8.03 and 6.25, respectively.
Turning to `Nc1cccc2c1C[C@@H](O)[C@H](N1CCC(C(=O)c3cccs3)CC1)C2`, the pKi in test [2] was < 6.00; in test [3] it was < 6.00; in test [1], 6.87.
For `O=C(c1ccc(F)cc1)C1CCN([C@@H]2CCCC[C@H]2O)CC1`, the values for the Ratio Ki in test [4] and in test [5] were 0.3 and 0.7, respectively. Further, the results for the pKi in test [2], in test [3] and in test [1] were 6.95, 6.52 and 6.37, respectively.
In the case of `Nc1cccc2c1C[C@@H](O)[C@H](N1CCC(C(=O)c3ccc(F)cc3)CC1)C2`, the figures for the Ratio Ki in test [4] and in test [5] were 46.4 and 65.4, respectively. For the same molecule, the results for the pKi in test [2], in test [3] and in test [1] were 6.45, 6.30 and 8.12, respectively.
Regarding `O=C(c1ccc(Br)s1)C1CCN([C@@H]2Cc3ccccc3C[C@H]2O)CC1` (relative stereo), the results for the Ratio Ki in test [4] and in test [5] were 133 and 239, respectively. The pKi in test [2] was 7.14; in test [3], 6.89; in test [1], 9.27.
In test [1], `O=C(c1ccccc1)C1(c2ccccc2)CCN([C@@H]2CCCC[C@H]2O)CC1` gave a pKi of 7.16.
For the molecule `O=C(C1CCN([C@@H]2Cc3ccccc3C[C@H]2O)CC1)N1CCC(c2ccccc2)CC1` (relative stereo), in test [5], the Ratio Ki was 24.3. Moreover, the pKi in test [2] was < 6.00; in test [3] it was 7.30; in test [1], 8.68.
With `O=C(c1cccs1)C1CCN([C@@H]2CCCC[C@H]2O)CC1`, in test [1], the pKi is 6.12.
With `O=C(c1ccccc1)C1(c2ccccc2)CCN([C@@H]2Cc3ccccc3C[C@H]2O)CC1` (relative stereo), the pKi in test [1] is 8.79.
`O=C(C1CCN([C@@H]2Cc3ccccc3C[C@H]2O)CC1)N1CCN(Cc2ccccc2)CC1` (relative stereo): the Ratio Ki in test [5] is 56.8. The negative logarithm of the Ki (pKi) was < 6.00 in test [2], 6.93 in test [3] and 8.68 in test [1].
Turning to `Nc1cccc2c1C[C@@H](N1CCC(C(=O)c3ccc(F)cc3)CC1)[C@H](O)C2`, the pKi in test [2] was < 6.00; in test [3], < 6.00; in test [1], 8.62.
Consider `O=C(c1ccccc1)C1CCN([C@@H]2CCCC[C@H]2O)CC1`, for which the Ratio Ki in test [4] came to 0.5; in test [5], 0.4. Further, the pKi in test [2] is 6.47; in test [3], 6.55; in test [1] it was 6.19.
The matching figures for `Nc1cccc2c1C[C@@H](N1CCC(C(=O)c3ccc(Br)cc3)CC1)[C@H](O)C2`: > 1890, 746, < 6.00, 6.40 and 9.28.
On to `CCOC(=O)C1CCN([C@@H]2Cc3ccccc3C[C@H]2O)CC1` (relative stereo), for which the pKi in test [2] is < 6.00; in test [3], < 6.00; in test [1], 7.16.
Consider `O=C(c1cccs1)C1CCN([C@@H]2Cc3ccccc3C[C@H]2O)CC1` (relative stereo), for which the pKi in test [1] is 8.30.
